Consider 5 molecules from ChEMBL document CHEMBL1123088, “Synthesis and characterization of selected heteroarotinoids. Pharmacological activity as assessed in vitamin A deficient hamster tracheal organ cultures. Single-crystal X-ray diffraction analysis of 4,4-dimethylthiochroman-6-yl methyl ketone 1,1-dioxide and ethyl …” (1985).

The test system of assay [1] is Cricetinae gen. sp. The assay is described as follows: Percent activity in the Hamster tracheal organ culture assay at concentration 10e-10 (M). Format: functional, Cricetulus griseus, Trachea. The essentials: (§1)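 Tracheas taken from vitamin A-deficient hamsters were kept in organ culture and scored for reversal of squamous keratinization of the epithelium. All-trans-retinoic acid was run at the same time as a reference in each separate experiment. ED50 is the molar dose that reverses keratinization in 50% of the retinoid-deficient tracheas.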

The subject of assay [2] is Cricetinae gen. sp. The assay is described as follows: Percent activity in the Hamster tracheal organ culture assay at concentration 10e-9 (M). Format: functional, Cricetulus griseus, Trachea. The essentials:
as §1

Assay [3] concerns Cricetinae gen. sp. The assay is described as follows: Dose for reversal of keratinization in epithelium of 50% of retinoid-deficient hamster tracheas in organ culture. Format: functional, Cricetulus griseus. The note with it: Trachea, read-out: ED50 (the source's name). In outline: as §1
Assay [4] has as its system Cricetinae gen. sp. In words: Percent activity in the Hamster tracheal organ culture assay at concentration 10e-8(M). Format: functional, Cricetulus griseus, Trachea. The essentials:
as §1

Assay [5] deals with Cricetinae gen. sp. The assay is described as follows: Percent activity in the Hamster tracheal organ culture assay at concentration 10e-11 (M). Type of assay: functional, Cricetulus griseus, Trachea. In outline: as §1
Assay [6] relates to Cricetinae gen. sp. The assay is described as follows: Percent activity in the Hamster tracheal organ culture assay at concentration 10e-12 (M). Type of assay: functional, Cricetulus griseus, Trachea. In outline: as §1
The subject of assay [7] is Cricetinae gen. sp. The assay is described as follows: The dose for reversal of keratinization in epithelium of 50% of retinoid-deficient hamster tracheas in organ culture. Type of assay: functional, Cricetulus griseus. The following applies: Trachea, read-out: ED50 (the source's name). The essentials: as §1
The test system of assay [8] is Cricetinae gen. sp. In words: Dose for reversal of keratinization in epithelium of 50% of retinoid-deficient hamster tracheas in organ culture in experiment A. The following applies: Trachea, read-out: ED50 (the source's name). Format: functional, Cricetulus griseus. In outline: as §1
Assay [9] deals with Cricetinae gen. sp. In words: Percent activity in the Hamster tracheal organ culture assay at concentration 10e-12 (M) in experiment A. Type of assay: functional, Cricetulus griseus, Trachea. In outline: as §1
In assay [10] the test system is Cricetinae gen. sp. The assay is described as follows: Percent activity in the Hamster tracheal organ culture assay at concentration 10e-11 (M) in experiment D. Format: functional, Cricetulus griseus, Trachea. In outline:
as §1

The subject of assay [11] is Cricetinae gen. sp. In words: Percent activity in the Hamster tracheal organ culture assay at concentration 10e-10 (M) in experiment C. Format: functional, Cricetulus griseus, Trachea. The essentials:
as §1

For assay [12], the system named is Cricetinae gen. sp. In words: Percent activity in the Hamster tracheal organ culture assay at concentration 10e-12 (M) in experiment B. Type of assay: functional, Cricetulus griseus, Trachea. In outline: as §1
Assay [13] deals with Cricetinae gen. sp. The assay is described as follows: Percent activity in the Hamster tracheal organ culture assay at concentration 10e-10 (M) in experiment D. Type of assay: functional, Cricetulus griseus, Trachea. The essentials: as §1
The subject of assay [14] is Cricetinae gen. sp. The assay is described as follows: Dose for reversal of keratinization in epithelium of 50% of retinoid-deficient hamster tracheas in organ culture in experiment C. The note with it: Trachea, read-out: ED50 (the source's name). Type of assay: functional, Cricetulus griseus. The essentials:
as §1

The subject of assay [15] is Cricetinae gen. sp. In words: Percent activity in the Hamster tracheal organ culture assay at concentration 10e-11 (M) in experiment C. Format: functional, Cricetulus griseus, Trachea. The essentials:
as §1

Assay [16] concerns Cricetinae gen. sp. The assay is described as follows: Percent activity in the Hamster tracheal organ culture assay at concentration 10e-10 (M) in experiment B. Type of assay: functional, Cricetulus griseus, Trachea. The essentials: as §1
Assay [17] relates to Cricetinae gen. sp. The assay is described as follows: Dose for reversal of keratinization in epithelium of 50% of retinoid-deficient hamster tracheas in organ culture in experiment D. The following applies: Trachea, read-out: ED50 (the source's name). Type of assay: functional, Cricetulus griseus. In outline:
as §1

The subject of assay [18] is Cricetinae gen. sp. In words: Percent activity in the Hamster tracheal organ culture assay at concentration 10e-11 (M) in experiment A. Type of assay: functional, Cricetulus griseus, Trachea. In outline: as §1
The test system of assay [19] is Cricetinae gen. sp. The assay is described as follows: Percent activity in the Hamster tracheal organ culture assay at concentration 10e-12 (M) in experiment D. Format: functional, Cricetulus griseus, Trachea. The essentials: as §1
The test system of assay [20] is Cricetinae gen. sp. In words: Percent activity in the Hamster tracheal organ culture assay at concentration 10e-11 (M) in experiment B. Format: functional, Cricetulus griseus, Trachea. In outline:
as §1

Assay [21] has as its system Cricetinae gen. sp. The assay is described as follows: Percent activity in the Hamster tracheal organ culture assay at concentration 10e-10 (M).
The test system of assay [22] is Cricetinae gen. sp. The assay is described as follows: Percent activity in the Hamster tracheal organ culture assay at concentration 10e-12 (M) in experiment C. Format: functional, Cricetulus griseus, Trachea. In outline:
as §1

The test system of assay [23] is Cricetinae gen. sp. In words: Dose for reversal of keratinization in epithelium of 50% of retinoid-deficient hamster tracheas in organ culture in experiment B. Format: functional, Cricetulus griseus. The following applies: Trachea, read-out: ED50 (the source's name). In outline:
as §1

With `C/C(=C\c1ccc(C(=O)O)cc1)c1ccc2c(c1)C(C)(C)CCO2`, the values for the Activity in assay [1], in assay [2] and in assay [4] were 18.6%, 71.4% and 71.4%, respectively. Besides, the EC50 in [3] stood at 0.6 nM.
In the case of `CCOC(=O)c1ccc(/C=C(\C)c2ccc3c(c2)C(C)(C)CCS3)cc1`, the Activity in [1] was determined as 53.8%; in [2], 100%; in assay [5] it was 28.6%; in [6], 33.7%. The EC50 in [3] came out at 0.06 nM.
With `CCOC(=O)c1ccc(/C=C(\C)c2ccc3c(c2)C(C)(C)CCO3)cc1`, the Activity was determined as 50% in assay [1], 100% in [2] and 28.2% in [5]. The EC50 in assay [3] stood at 0.1 nM.
Turning to `CCOC(=O)c1ccc(/C=C(\C)c2ccc3c(c2)C(C)(C)CC[S+]3[O-])cc1` (centres undefined), the Activity was found to be 57.1% in assay [1], 100% in assay [2], 11.1% in assay [5] and 100% in assay [4]. For the same molecule, in assay [7], the EC50 turned out to be 0.1 nM.
As for `CC1=C(/C=C/C(C)=C/C=C/C(C)=C/C(=O)O)C(C)(C)CCC1` [TRETINOIN], the EC50 in assay [8] turned out to be 0.02 nM; in [14] it was 0.1 nM; in [17], 0.01 nM; in assay [23] it was 0.009 nM. Besides, the Activity in assay [9] was determined as 23.1%; in [10], 50%; in [11], 83.3%; in assay [12], 23.1%; in [13], 83.7%; in [15], 50%. In addition, the Activity was 100% in assay [16]; 41.7% in assay [18]; 33.3% in assay [19]; 53.8% in assay [20]; 76.9% in assay [21]; 16.7% in [22].
